Measured values as given in ChEMBL document CHEMBL1154352, “Toll-like receptor 7 selective synthetic oligoribonucleotide agonists: synthesis and structure-activity relationship studies” (J Med Chem, 2009).
Active and inactive are the calls of the source. The calls are words filed in the database; no cut-off is given here.

How the values were obtained:
Homo sapiens [1] = species on record: Homo sapiens; test: Immunostimulatory activity in human mDC assessed as induction of IP10 at 100 ug/ml after 24 hrs; type: functional
Outline: (§1)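 Human mDCs isolated from PBMCs by CD19+ B-cell depletion then BDCA1 positive selection; plated at 1 × 10^6 cells/mL, compounds in PBS, 37 °C for 24 h; supernatant cytokines by human Luminex multiplex. Representative of four independent experiments.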

PBMC [2] = test: Immunomodulatory activity in human PBMC assessed as induction of MIP1alpha at 50 ug/ml after 24 hrs; type: functional, cell-based
Outline: (§2)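 Human PBMCs plated at 5 × 10^6 cells/mL; compounds dissolved in PBS added at various concentrations, 37 °C for 24 h. Supernatant cytokines/chemokines quantified with human Luminex multiplex kit.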

PBMC [3] = test: Immunomodulatory activity in human PBMC assessed as induction of IL12 at 100 ug/ml after 24 hrs; type: functional, cell-based; outline: as §2
PBMC [4] = test: Immunomodulatory activity in human PBMC assessed as induction of IP10 at 50 ug/ml after 24 hrs; type: functional, cell-based; outline: as §2
PBMC [5] = test: Immunomodulatory activity in human PBMC assessed as induction of IL12 at 50 ug/ml after 24 hrs; type: functional, cell-based; outline: as §2
PBMC [6] = test: Immunomodulatory activity in human PBMC assessed as induction of TNFalpha at 50 ug/ml after 24 hrs; type: functional, cell-based; outline: as §2
PBMC [7] = test: Immunomodulatory activity in human PBMC assessed as induction of MIP1beta at 50 ug/ml after 24 hrs; type: functional, cell-based; outline: as §2
Homo sapiens [8] = species on record: Homo sapiens; test: Immunostimulatory activity in human mDC assessed as induction of TNFalpha at 100 ug/ml after 24 hrs; type: functional; outline: as §1
Mus musculus = test: Immunomodulatory activity in C57BL/6 mouse assessed as induction of IL12 release at 25 mg/kg, sc after 2 hrs by ELISA; type: functional, organism-based; design: dose 25 mg/kg
Outline: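 Female C57BL/6 wild-type mice, 5–8 weeks old, n=3; compounds given subcutaneously at 10 or 25 mg/kg. Retro-orbital blood at 2 h; serum cytokines by mouse Luminex multiplex or IL-12 ELISA.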

Homo sapiens [9] = species on record: Homo sapiens; test: Immunostimulatory activity in human mDC assessed as induction of IL12 at 100 ug/ml after 24 hrs; type: functional; outline: as §1
Homo sapiens [10] = species on record: Homo sapiens; test: Immunostimulatory activity in human pDC assessed as induction of IFNalpha at 100 ug/ml after 24 hrs; type: functional
Outline: (§3)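 Human pDCs plated at 1 × 10^6 cells/mL; compounds in PBS added, 37 °C for 24 h; supernatant cytokines/chemokines by human Luminex multiplex kit.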

Homo sapiens [11] = species on record: Homo sapiens; test: Immunostimulatory activity in human mDC assessed as induction of IL6 at 100 ug/ml after 24 hrs; type: functional; outline: as §1
PBMC [12] = test: Immunomodulatory activity in human PBMC assessed as induction of MCP1 at 50 ug/ml after 24 hrs; type: functional, cell-based; outline: as §2
Homo sapiens [13] = species on record: Homo sapiens; test: Immunostimulatory activity in human pDC assessed as induction of IL6 at 100 ug/ml after 24 hrs; type: functional; outline: as §3
Splenocyte = test: Immunomodulatory activity in C57BL/6 mouse splenocytes bearing TLR7 receptor assessed as IL6 release at 100 ug/ml after 24 hrs by ELISA; type: functional, cell-based
Outline: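 C57BL/6 splenocytes in RPMI 1640 with 10% FBS, penicillin/streptomycin, 2 mM L-glutamine, plated at 5 × 10^6 cells/mL; compounds in PBS added, 37 °C for 24 h. Supernatant IL-12 and IL-6 by ELISA; representative of three independent experiments.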

PBMC [14] = test: Immunomodulatory activity in human PBMC assessed as induction of IFNalpha at 50 ug/ml after 24 hrs; type: functional, cell-based; outline: as §2
Homo sapiens [15] = species on record: Homo sapiens; test: Immunostimulatory activity in human pDC assessed as induction of IP10 at 100 ug/ml after 24 hrs; type: functional; outline: as §3
PBMC [16] = test: Immunomodulatory activity in human PBMC assessed as induction of IL1-beta at 50 ug/ml after 24 hrs; type: functional, cell-based; outline: as §2
[17] = target: T1, Toll-like receptor 9 (Mus musculus) (UniProt Q9EQU3); test: Activation of mouse TLR9 expressed in HEK293 assessed as induction of NF-kappaB activity reporter gene assay; type: cell-based
T1 sequence (whole entry): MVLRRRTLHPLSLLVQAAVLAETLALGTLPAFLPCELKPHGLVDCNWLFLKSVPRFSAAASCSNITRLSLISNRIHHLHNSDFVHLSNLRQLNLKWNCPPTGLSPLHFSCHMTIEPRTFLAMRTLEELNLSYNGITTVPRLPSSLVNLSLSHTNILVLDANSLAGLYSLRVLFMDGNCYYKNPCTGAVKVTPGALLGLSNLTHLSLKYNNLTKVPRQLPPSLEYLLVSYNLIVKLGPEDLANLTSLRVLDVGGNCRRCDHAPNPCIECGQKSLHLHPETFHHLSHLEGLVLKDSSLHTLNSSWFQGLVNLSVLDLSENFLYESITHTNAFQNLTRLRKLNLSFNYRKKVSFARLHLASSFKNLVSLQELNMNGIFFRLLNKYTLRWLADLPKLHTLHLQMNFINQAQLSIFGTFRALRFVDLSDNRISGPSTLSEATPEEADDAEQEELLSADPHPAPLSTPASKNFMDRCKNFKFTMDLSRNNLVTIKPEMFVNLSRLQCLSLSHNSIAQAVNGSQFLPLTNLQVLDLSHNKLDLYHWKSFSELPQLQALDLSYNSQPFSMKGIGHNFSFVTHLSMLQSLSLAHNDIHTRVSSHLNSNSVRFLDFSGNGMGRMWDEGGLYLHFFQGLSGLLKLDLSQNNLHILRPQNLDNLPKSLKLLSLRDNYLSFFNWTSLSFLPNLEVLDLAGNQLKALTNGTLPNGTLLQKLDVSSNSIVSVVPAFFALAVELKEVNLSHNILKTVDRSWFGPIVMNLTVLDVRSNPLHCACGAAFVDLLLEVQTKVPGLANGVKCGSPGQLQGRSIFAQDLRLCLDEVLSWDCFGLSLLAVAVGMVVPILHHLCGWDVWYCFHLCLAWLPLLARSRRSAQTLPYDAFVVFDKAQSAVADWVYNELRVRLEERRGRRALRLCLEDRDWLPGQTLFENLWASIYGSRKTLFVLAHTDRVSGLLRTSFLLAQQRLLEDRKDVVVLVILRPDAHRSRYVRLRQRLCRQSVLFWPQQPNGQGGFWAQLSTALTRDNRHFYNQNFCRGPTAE

PBMC [18] = test: Immunomodulatory activity in human PBMC assessed as induction of IL6 at 50 ug/ml after 24 hrs; type: functional, cell-based; outline: as §2
Homo sapiens [19] = species on record: Homo sapiens; test: Ratio of human TLR7 activity to human TLR8 activity
Outline: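 TLR7/TLR8 ratio computed from fold NF-κB (SEAP reporter) activation in HEK293 cells stably expressing human TLR7 versus TLR8, compounds at 50 μg/mL, 18 h exposure; representative of three independent experiments.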

Homo sapiens [20] = species on record: Homo sapiens; test: Immunostimulatory activity in human mDC assessed as induction of IFNalpha at 100 ug/ml after 24 hrs; type: functional; outline: as §1
PBMC [21] = test: Immunomodulatory activity in human PBMC assessed as induction of MIP1alpha after 24 hrs; type: functional, cell-based; outline: as §2
[22] = Metabolic stability in human serum assessed as full length product remaining after 10 mins by HPLC; type: ADME, cell-free; settings: read-out: Stability
Outline: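 About 0.5 A260 units compound in 1% human serum in PBS, 37 °C; aliquot taken at 10 min, analysed by anion-exchange HPLC for percent intact full-length product.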

## Nc1ccn([C@@H]2O[C@H](COP(=O)(S)O[C@H]3[C@@H](O)[C@H](n4cnc5c(N)ncnc54)O[C@@H]3COP(=O)(S)O[C@H]3[C@@H](O)[C@H](n4cnc5c(N)ncnc54)O[C@@H]3CO)[C@@H](OP(=O)(S)OC[C@H]3O[C@@H](n4ccc(=O)[nH]c4=O)[C@H](O)[C@@H]3OP(=O)(S)OC[C@H]3O[C@@H](n4ccc5c(=O)[nH]c(N)nc54)[C@H](O)[C@@H]3OP(=O)(S)OC[C@H]3O[C@@H](n4cnc5c(N)ncnc54)[C@H](O)[C@@H]3OP(=O)(S)OC[C@H]3O[C@@H](n4ccc(N)nc4=O)[C@H](O)[C@@H]3OP(=O)(S)OC[C@H]3O[C@@H](n4ccc5c(=O)[nH]c(N)nc54)[C@H](O)[C@@H]3OP(=O)(S)OC[C@H]3O[C@@H](n4ccc(N)nc4=O)[C@H](O)[C@@H]3OP(=O)(S)OC[C@H]3O[C@@H](n4ccc(=O)[nH]c4=O)[C@H](O)[C@@H]3OP(=O)(S)OC[C@H]3O[C@@H](n4ccc(=O)[nH]c4=O)[C@H](O)[C@@H]3OP(=O)(S)OCC(O)COP(=O)(S)O[C@H]3[C@@H](O)[C@H](n4ccc(=O)[nH]c4=O)O[C@@H]3COP(=O)(S)O[C@H]3[C@@H](O)[C@H](n4ccc(=O)[nH]c4=O)O[C@@H]3COP(=O)(S)O[C@H]3[C@@H](O)[C@H](n4ccc(N)nc4=O)O[C@@H]3COP(=O)(S)O[C@H]3[C@@H](O)[C@H](n4ccc5c(=O)[nH]c(N)nc54)O[C@@H]3COP(=O)(S)O[C@H]3[C@@H](O)[C@H](n4ccc(N)nc4=O)O[C@@H]3COP(=O)(S)O[C@H]3[C@@H](O)[C@H](n4cnc5c(N)ncnc54)O[C@@H]3COP(=O)(S)O[C@H]3[C@@H](O)[C@H](n4ccc5c(=O)[nH]c(N)nc54)O[C@@H]3COP(=O)(S)O[C@H]3[C@@H](O)[C@H](n4ccc(=O)[nH]c4=O)O[C@@H]3COP(=O)(S)O[C@H]3[C@@H](O)[C@H](n4ccc(N)nc4=O)O[C@@H]3COP(=O)(S)O[C@H]3[C@@H](O)[C@H](n4cnc5c(N)ncnc54)O[C@@H]3COP(=O)(S)O[C@H]3[C@@H](O)[C@H](n4cnc5c(N)ncnc54)O[C@@H]3CO)[C@H]2O)c(=O)n1 (some centres undefined)
Homo sapiens [1]
  Activity: Active
PBMC [2]
  Activity: 2200 pg/mL
PBMC [3]
  Activity: 250 pg/mL
PBMC [4]
  Activity: 1020 pg/mL
PBMC [5]
  Activity: 223 pg/mL
PBMC [6]
  Activity: 39 pg/mL
PBMC [7]
  Activity: 5880 pg/mL
Homo sapiens [8]
  Activity: Active
Mus musculus
  Activity: Active
Homo sapiens [9]
  Activity: Active
Homo sapiens [10]
  Activity: Active
Homo sapiens [11]
  Activity: Active
PBMC [12]
  Activity: 42100 pg/mL
Homo sapiens [13]
  Activity: Active
Splenocyte
  Activity: Active
PBMC [14]
  Activity: 434 pg/mL
Homo sapiens [15]
  Activity: Active
PBMC [16]
  Activity: 47 pg/mL
[17]
  Activity: inactive
PBMC [18]
  Activity: 791 pg/mL
Homo sapiens [19]
  Ratio: 53.8
Homo sapiens [20]
  Activity: Active
PBMC [21]
  Activity: Dose-dependent effect
[22]
  remaining at 10 min: 87%
